Tests used:
[1] = Growth inhibition of human HUVEC cells assessed as reduction in cell number after 48 hrs by alamarBlue based fluorescence assay
Outline: (§1)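 Cells (2,500 per well in growth medium) were allowed 24 h, then exposed 48 h to compound over 0.5 nM–500 μM. alamarBlue was added and fluorescence read 4 h later (ex 560/em 590 nm). Dose-response curves were fitted relative to DMSO control; compounds not reducing cell number ≥50% at the top concentration were reported as GI50 >100 μM.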

Y79 = test: Growth inhibition of human Y79 cells assessed as reduction in cell number after 48 hrs by alamarBlue based fluorescence assay; format: functional; details: Y79, 48 h; outline: as §1
[2] = Growth inhibition of human HREC cells assessed as reduction in cell number after 48 hrs by alamarBlue based fluorescence assay; format: functional; outline: as §1
[3] = Growth inhibition of human 92-1 cells assessed as reduction in cell number after 48 hrs by alamarBlue based fluorescence assay; format: functional; outline: as §1

Structure (SMILES)	GI50 at 48 h [1] [µM]	GI50 (Y79) [µM]	GI50 [2] [µM]	GI50 [3] [µM]
COc1ccc(CC2COc3cc(OC)c(OC)c(OC)c3C2=O)cc1OC(=O)CCc1ccccc1 (configuration not stated)	38	> 100	0.22	> 100
COc1ccc(CC2COc3cc(OC)c(OC)c(OC)c3C2=O)cc1N (configuration not stated)	0.51	> 100	1.1	> 100
CC[C@H](C)[C@H](NC(=O)OC(C)(C)C)C(=O)Oc1cc(CC2COc3cc(OC)c(OC)c(OC)c3C2=O)ccc1OC (some centres not stated)	> 100	24	3.1	> 100
COc1ccc(CC2COc3cc(OC)c(OC)c(OC)c3C2=O)cc1C(=O)O (configuration not stated)	92	> 100	> 100	> 100
COc1ccc(/C=C2\COc3cc(OC)c(OC)c(OC)c3C2=O)cc1OCc1ccccc1	16	33	4.3	3.5
COc1ccc(CC2COc3cc(OC)c(OC)c(OC)c3C2=O)cc1OCc1ccccc1 (configuration not stated)	> 100	20	22	61
COc1cc(/C=C2\COc3cc(OC)c(OC)c(OC)c3C2=O)ccc1OCc1ccccc1	52	14	35	68
C=CCOc1ccc(C[C@H](NC(=O)OC(C)(C)C)C(=O)Nc2cc(CC3COc4cc(OC)c(OC)c(OC)c4C3=O)ccc2OC)cc1 (some centres not stated)	4.5	2.5	13	1.9
COc1ccc(CC2COc3cc(O)c(OC)c(OC)c3C2=O)cc1O (configuration not stated)	> 100	> 100	> 100	> 100
COc1cc(/C=C2\COc3cc(OC)c(OC)c(OC)c3C2=O)ccc1O	6.2	5.2	3.3	26
COc1cc(OC)c2c(c1)OCC(Cc1ccc(OC)c(O)c1)C2=O (configuration not stated)	2.5	4.2	1.6	> 100
COc1ccc(CC2COc3cc(OC)c(OC)c(OC)c3C2=O)cc1OC(=O)[C@H](CC(C)C)NC(=O)OC(C)(C)C (some centres not stated)	> 100	> 100	0.13	> 100
COc1ccc(CC2COc3cc(OC)c(OC)c(OC)c3C2=O)cc1OC(=O)[C@H](Cc1ccccc1)NS(=O)(=O)c1ccc(C)cc1 (some centres not stated)	22	> 100	1.5	> 100
COc1ccc(CC2COc3cc(OC)c(OC)c(O)c3C2=O)cc1O (configuration not stated)	44	> 100	> 100	> 100
COc1ccc(CC2COc3cc(OC)c(OC)c(OC)c3C2=O)cc1NC(=O)[C@H](Cc1ccc(OCc2ccccc2)cc1)NC(=O)OC(C)(C)C (some centres not stated)	> 100	0.39	> 100	> 100
COc1cc2c(c(OC)c1OC)C(=O)/C(=C/c1ccc(O)c(O)c1)CO2	5	4	7.6	9.5
COc1ccc(CC2COc3cc(OC)c(OC)c(OC)c3C2=O)cc1OC(=O)[C@H](Cc1ccc(OCc2ccccc2)cc1)NC(=O)OC(C)(C)C (some centres not stated)	> 100	> 100	0.51	> 100
COC(=O)c1cc(/C=C2\COc3cc(OC)c(OC)c(OC)c3C2=O)ccc1OC	3.2	6.1	5.6	> 100
COc1ccc(/C=C2\COc3cc(OC)c(OC)c(OC)c3C2=O)cc1F	7.6	9.8	2.8	7

Structure (SMILES)	GI50 at 48 h [1] [µM]	GI50 (Y79) [µM]	GI50 [2] [µM]	GI50 [3] [µM]
CCN(CC)C(=O)Oc1cc(CC2COc3cc(OC)c(OC)c(OC)c3C2=O)ccc1OC (configuration not stated)	> 100	24	49	> 100
COc1ccc(CC2COc3cc(OC)c(OC)c(OC)c3C2=O)cc1OC(=O)/C=C/c1ccccc1 (configuration not stated)	> 100	> 100	0.17	> 100
CCNC(=O)N[C@@H](Cc1ccccc1)C(=O)Oc1cc(CC2COc3cc(OC)c(OC)c(OC)c3C2=O)ccc1OC (some centres not stated)	34	48	1	98
COc1ccc(CC2COc3cc(OC)c(O)c(O)c3C2=O)cc1O (configuration not stated)	18	> 100	45	10
C=CCOc1cc(/C=C2\COc3cc(OC)c(OC)c(OC)c3C2=O)ccc1OC	12	2.8	3.9	1.1
COc1cc2c(c(OC)c1OC)C(=O)/C(=C/c1ccc(OCc3ccccc3)c(OCc3ccccc3)c1)CO2	43	32	72	> 100
COc1ccc(CC2COc3cc(OC)c(OC)c(OC)c3C2=O)cc1O (configuration not stated)	12	> 100	2	> 100
COc1ccc(CC2COc3cc(O)c(OC)c(O)c3C2=O)cc1O (configuration not stated)	0.38	9.8	0.22	48
COc1cc2c(c(OC)c1OC)C(=O)C(Cc1ccccc1)CO2 (configuration not stated)	> 100	> 100	> 100	> 100
COc1cc(OC)c2c(c1)OC/C(=C\c1ccc(OC)c(O)c1)C2=O	15	14	42	> 100
COc1ccc(CC2COc3cc(OC)c(OC)c(OC)c3C2=O)cc1OC(=O)[C@H](Cc1ccccc1)NC(=O)OCc1ccccc1 (some centres not stated)	> 100	> 100	0.14	> 100
C=CCOc1ccc(C[C@H](NC(=O)OC(C)(C)C)C(=O)Oc2cc(CC3COc4cc(OC)c(OC)c(OC)c4C3=O)ccc2OC)cc1 (some centres not stated)	0.091	52	0.16	> 100
COc1ccc(CC2COc3cc(OC)c(OC)c(OC)c3C2=O)cc1OC(=O)c1ccccc1 (configuration not stated)	> 100	> 100	0.65	> 100
COc1ccc(/C=C2\COc3cc(OC)c(OC)c(OC)c3C2=O)cc1[N+](=O)[O-]	15	2.2	4.8	12
COc1ccc(/C=C2\COc3cc(OC)c(OC)c(OC)c3C2=O)cc1O	5.6	44	46	0.22
COc1ccc(CC2COc3cc(OC)c(OC)c(OC)c3C2=O)cc1OC(=O)[C@H](CCc1ccccc1)NC(=O)OC(C)(C)C (some centres not stated)	> 100	> 100	0.17	> 100
COc1ccc(CC2COc3cc(OC)c(OC)c(OC)c3C2=O)cc1NC(=O)[C@H](Cc1ccccc1)NC(=O)OC(C)(C)C (some centres not stated)	8.6	4.7	22	3.1
COC(=O)c1cc(CC2COc3cc(OC)c(OC)c(OC)c3C2=O)ccc1OC (configuration not stated)	17	40	18	> 100
CCCCNC(=O)N[C@@H](Cc1ccccc1)C(=O)Oc1cc(CC2COc3cc(OC)c(OC)c(OC)c3C2=O)ccc1OC (some centres not stated)	> 100	64	1.4	> 100
